Test results reported in ChEMBL document CHEMBL1122328, “Hypolipidemic activity of phthalimide derivatives. 2. N-phenylphthalimide and derivatives” (1983).

Legend:
Assay type in all cases: functional
Mus musculus [1] = test: In vitro effect on CF1 male mouse on Ac-CoA synthetase after 16 days at a dose of 60 (mg/kg)/day
Procedure, shortened: (§1)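 In vivo enzyme study. CF₁ male mice were dosed ip for 16 days in 1% CMC, and liver was homogenised to 10% in 0.25 M sucrose with 0.001 M EDTA. Enzymes assayed: acetyl-CoA synthetase as hydroxamate at 540 nm after 30 min at 37 °C; HMG CoA reductase with [1-¹⁴C]acetate in 9000g supernatant for 60 min at 37 °C; fatty acid synthetase with [2-¹⁴C]malonyl-CoA; acyltransferase with [³H]glycerol 3-phosphate and microsomes for 10 min; phosphatidate phosphohydrolase as released phosphate at 820 nm after 30 min. N = 6; reported as % control.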

Rattus norvegicus [2] = test: Effect on low density cholesterol Holtzman rats after 14 days administration
Procedure, shortened: (§2)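 Holtzman male rats (~400 g) given drug at 20 (mg/kg)/day for 14 days; on day 14 blood taken from the abdominal aorta and serum separated by centrifugation at 3500 rpm; lipid and protein content of the lipoprotein fractions measured.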

Mus musculus [3] = species on record: Mus musculus; test: In vitro effect on CF1 male mouse on HMGCoA reductase
Mus musculus [4] = test: In vitro effect on CF1 male mouse on acyltransferase after 16 days at a dose of 40 (mg/kg)/day; procedure, shortened: as §1
Mus musculus [5] = species on record: Mus musculus; test: In vitro effect on CF1 male mouse on Fatty acid synthetase
Rattus norvegicus [6] = test: Effect on neutral lipids Holtzman rats after 14 days administration
Mus musculus [7] = test: In vitro effect on CF1 male mouse onAc-CoA carboxylase after 16 days at a dose of 10 (mg/kg)/day; conditions: in the assay text read “In vivo” for “In vitro”
Procedure, shortened: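 Mice (CF1 males) given agent ip daily for 16 days in 1% carboxymethylcellulose; liver 10% homogenate in 0.25 M sucrose + 0.001 M EDTA. Acetyl-CoA carboxylase first polymerized 30 min at 37 °C, then incubated 30 min at 37 °C with sodium [14C]bicarbonate (41.0 mCi/mmol); incorporated label counted. Activity as % of vehicle control; N = 6.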

Rattus norvegicus [8] = test: Effect on high density Phospholipids Holtzman rats after 14 days administration; procedure, shortened: as §2
Mus musculus [9] = species on record: Mus musculus; test: In vitro effect on CF1 male mouse on acyltransferase
Mus musculus [10] = test: In vitro effect on CF1 male mouse on Ac-CoA synthetase after 16 days at a dose of 10 (mg/kg)/day; conditions: in the assay text read “In vivo” for “In vitro”; procedure, shortened: as §1
Mus musculus [11] = species on record: Mus musculus; test: In vitro effect on CF1 male mouse on phosphatidate phosphohydrolase
Mus musculus [12] = test: Effect on Serum cholesterol levels on CF1 male mice at a dose of 50 (mg/kg)/day after 16 days
Procedure, shortened: (§3)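 CF1 male mice (~25 g), drug suspended in 1% carboxymethylcellulose in water, given ip daily for 16 days; n = 6; vehicle control. Tail-vein blood on days 9 and 16, serum cholesterol by modified Liebermann–Burchard reaction; day-14 serum triglyceride by commercial kit; expressed as % control.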

Mus musculus [13] = test: In vitro effect on CF1 male mouse on acyltransferase after 16 days at a dose of 10 (mg/kg)/day; procedure, shortened: as §1
Mus musculus [14] = test: Effect on Serum cholesterol levels on CF1 male mice at a dose of 20 (mg/kg)/day after 16 days; procedure, shortened: as §3
Mus musculus [15] = test: Effect on phospholipids from CF1 male mice after 16 days at a dose of 20 (mg/kg/day)
Procedure, shortened: (§4)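 Dosing was ip in CF₁ male mice (~25 g) for 16 days, with compound suspended in 1% carboxymethylcellulose. Liver was then taken and homogenised to 10% in 0.25 M sucrose with 0.001 M EDTA. Lipid was extracted from a 2 mL aliquot by the Folch and Bligh–Dyer methods and total mg of lipid was weighed. Cholesterol (Liebermann–Burchard), triglycerides (kit), neutral lipids and phospholipids were then measured; N = 6; reported as % of vehicle control.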

Mus musculus [16] = test: Effect on Serum cholesterol levels on CF1 male mice at a dose of 100 (mg/kg)/day after 9 days; procedure, shortened: as §3
Mus musculus [17] = test: Effect on triglycerides from CF1 male mice after 16 days at a dose of 20 (mg/kg/day); procedure, shortened: as §4
Mus musculus [18] = species on record: Mus musculus; test: In vitro effect on CF1 male mouse on Cholesterol side- chain oxidation
Procedure, shortened: (§5)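 In vitro test on 10% CF₁ male mouse liver homogenate (0.25 M sucrose, 0.001 M EDTA) with 2.5 μmol test drug. Assays: acetyl-CoA synthetase and citrate lyase as hydroxamate at 540 nm, 30 min, 37 °C; citrate exchange from [¹⁴C]citrate-loaded mitochondria after 10 min with drug; side-chain oxidation by ¹⁴CO₂ from [26-¹⁴C]cholesterol, 18 h, 37 °C; acetyl-CoA carboxylase by [¹⁴C]bicarbonate fixation after 30 min polymerization then 30 min at 37 °C.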

Mus musculus [19] = species on record: Mus musculus; test: Effect on Serum cholesterol levels on Hyperlipidemic induced mice After 2-week diet
Procedure, shortened: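 Mice fed atherogenic diet for 2 weeks to raise serum lipids, then given drug at 20 (mg/kg)/day ip for a further 2 weeks; serum cholesterol and triglyceride measured after the diet and after 14 days dosing; n = 6; compared with 1% CMC and diet-only controls; % control.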

Mus musculus [20] = test: Effect on neutral lipids from CF1 male mice after 16 days at a dose of 10 (mg/kg/day); procedure, shortened: as §4
Mus musculus [21] = species on record: Mus musculus; test: In vitro effect on CF1 male mouse on Mitochondrial citrate exchange; procedure, shortened: as §5
Rattus norvegicus [22] = test: Effect on Chylomicrons of Triglycerides Holtzman rats after 14 days administration; procedure, shortened: as §2
Mus musculus [23] = test: In vitro effect on CF1 male mouse on acyltransferase after 16 days at a dose of 60 (mg/kg)/day; procedure, shortened: as §1
Rattus norvegicus [24] = test: Effect on Serum cholesterol levels on Holtzman rats at a dose of 20 (mg/kg)/day after 16 days
Procedure, shortened: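 Holtzman male rats (~200 g) dosed orally by intubation needle daily for 16 days, drug suspended in 1% carboxymethylcellulose; n = 6; vehicle control. Tail-vein serum cholesterol on days 9 and 16 by modified Liebermann–Burchard reaction; day-14 serum triglyceride by commercial kit; % control.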

Mus musculus [25] = test: Effect on phospholipids from CF1 male mice after 16 days at a dose of 40 (mg/kg/day); procedure, shortened: as §4
Mus musculus [26] = test: Effect on mg of lipid from CF1 male mice after 16 days at a dose of 10 (mg/kg/day)
Procedure, shortened: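 CF1 male mice dosed ip for 16 days at 10–60 (mg/kg)/day; liver taken and 10% homogenate made in 0.25 M sucrose + 0.001 M EDTA; aliquot extracted by Folch and Bligh–Dyer methods, mg lipid weighed, cholesterol measured by Liebermann–Burchard method; n = 6; % of 1% CMC control.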

Mus musculus [27] = test: Effect on Serum triglceride levels on CF1 male mice at a dose of 50 (mg/kg)/day after 14 days; procedure, shortened: as §3
Mus musculus [28] = test: In vitro effect on CF1 male mouse on HMGCoA reductase after 16 days at a dose of 40 (mg/kg)/day; procedure, shortened: as §1
Rattus norvegicus [29] = test: Effect on low density Phospholipids Holtzman rats after 14 days administration; procedure, shortened: as §2
Mus musculus [30] = test: Effect on Serum triglceride levels on CF1 male mice at a dose of 100 (mg/kg)/day after 14 days; procedure, shortened: as §3
Mus musculus [31] = species on record: Mus musculus; test: In vitro effect on CF1 male mouse on Citrate lyase; procedure, shortened: as §5

CC(=O)c1ccccc1N1C(=O)c2ccccc2C1=O
Control (Mus musculus [1]): 86%
Control (Rattus norvegicus [2]): 57%
Control (Mus musculus [3]): 91%
Control (Mus musculus [4]): 43%
Control (Mus musculus [5]): 107%
Control (Rattus norvegicus [6]): 55%
Control (Mus musculus [7]): 8%
Control (Rattus norvegicus [8]): 446%
Control (Mus musculus [9]): 54%
Control (Mus musculus [10]): 53%
Control (Mus musculus [11]): 65%
Control (Mus musculus [12]): 29%
Control (Mus musculus [13]): 35%
Serum cholesterol (% of control) (Mus musculus [14]): 43%
Control (Mus musculus [15]): 163%
Control (Mus musculus [16]): 42%
Control (Mus musculus [17]): 91%
Control (Mus musculus [18]): 27%
Control (Mus musculus [19]): 289%
Control (Mus musculus [20]): 36%
Control (Mus musculus [21]): 76%
Control (Rattus norvegicus [22]): 41%
Control (Mus musculus [23]): 45%
Control (Rattus norvegicus [24]): 56%
Control (Mus musculus [25]): 143%
Control (Mus musculus [26]): 84%
Control (Mus musculus [27]): 53%
Control (Mus musculus [28]): 84%
Control (Rattus norvegicus [29]): 87%
Control (Mus musculus [30]): 59%
Control (Mus musculus [31]): 62%
